This note sets out measurements from ChEMBL document CHEMBL1144767, “Characterization of chemical libraries for luciferase inhibitory activity” (J Med Chem, 2008).

Activity calls are given as the source filed them. No cut-off for these calls is given here. Where only a bound is given, the exact number is not on record here.

Test [1] deals with T1, Luciferin 4-monooxygenase (Photinus pyralis, UniProt P08659). The experiment in a line: (§1) Inhibition of Photinus pyralis luciferase by Steady-Glo reporter gene assay. The method, boiled down: (§2)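 5 nM purified P. pyralis luciferase in SteadyGlo or BrightGlo reporter-gene reagent; no extra ATP or D-luciferin added. 1536-well luminescence. Curves from 16 two-fold concentrations in duplicate, repeated on two or three separate days.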
T1 sequence (P08659 whole entry): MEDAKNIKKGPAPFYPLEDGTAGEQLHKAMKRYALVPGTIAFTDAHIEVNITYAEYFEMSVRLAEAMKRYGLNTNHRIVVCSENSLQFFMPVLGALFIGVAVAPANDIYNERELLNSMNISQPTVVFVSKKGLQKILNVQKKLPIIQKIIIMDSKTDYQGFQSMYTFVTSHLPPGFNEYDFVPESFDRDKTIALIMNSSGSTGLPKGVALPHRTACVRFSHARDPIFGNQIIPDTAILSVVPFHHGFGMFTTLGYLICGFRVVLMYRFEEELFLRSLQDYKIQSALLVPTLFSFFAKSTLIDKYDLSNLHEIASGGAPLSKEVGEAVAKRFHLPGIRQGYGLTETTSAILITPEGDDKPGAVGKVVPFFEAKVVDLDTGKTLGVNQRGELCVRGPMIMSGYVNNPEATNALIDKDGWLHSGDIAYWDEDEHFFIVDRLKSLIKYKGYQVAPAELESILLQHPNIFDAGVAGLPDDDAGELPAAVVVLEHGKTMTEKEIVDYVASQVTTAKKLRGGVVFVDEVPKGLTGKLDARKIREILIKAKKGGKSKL
Background: Reporter assays use an easily measured gene product as a stand-in for the process of interest.

Test [2] deals with T1, Luciferin 4-monooxygenase. Kind of test: Inhibition of Photinus pyralis luciferase.
Test [3] addresses T1, Luciferin 4-monooxygenase. The experiment in a line: (§3) Inhibition of Photinus pyralis luciferase by BrightGlo reporter gene assay. The method, boiled down: as §2
In test [4] the target is T1, Luciferin 4-monooxygenase. Kind of test: Inhibition of Photinus pyralis luciferase by Easy lite assay. An outline of the steps: (§4)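 Detection by 2 µL of EasyLite or Kinase-Glo reagent (Kinase-Glo containing P. pennsylvanica luciferase). 1536-well luminescence. 16 two-fold concentrations, duplicate wells, repeated on two or three days.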
For test [5], the target named is Luciferin 4-monooxygenase (Photinus pyralis) (UniProt P08659). Kind of test: Inhibition of Photinus pyralis luciferase at 3 uM.
Luciferin 4-monooxygenase (Photinus pyralis), sequence (P08659 whole entry): as above
Test [6] concerns the target T1, Luciferin 4-monooxygenase. Kind of test: Inhibition of Photinus pyralis luciferase by PK-Light assay.
In test [7] the target is T2, Luciferin 4-monooxygenase (Photuris pensylvanica) (UniProt Q27757).
T2 sequence (whole entry): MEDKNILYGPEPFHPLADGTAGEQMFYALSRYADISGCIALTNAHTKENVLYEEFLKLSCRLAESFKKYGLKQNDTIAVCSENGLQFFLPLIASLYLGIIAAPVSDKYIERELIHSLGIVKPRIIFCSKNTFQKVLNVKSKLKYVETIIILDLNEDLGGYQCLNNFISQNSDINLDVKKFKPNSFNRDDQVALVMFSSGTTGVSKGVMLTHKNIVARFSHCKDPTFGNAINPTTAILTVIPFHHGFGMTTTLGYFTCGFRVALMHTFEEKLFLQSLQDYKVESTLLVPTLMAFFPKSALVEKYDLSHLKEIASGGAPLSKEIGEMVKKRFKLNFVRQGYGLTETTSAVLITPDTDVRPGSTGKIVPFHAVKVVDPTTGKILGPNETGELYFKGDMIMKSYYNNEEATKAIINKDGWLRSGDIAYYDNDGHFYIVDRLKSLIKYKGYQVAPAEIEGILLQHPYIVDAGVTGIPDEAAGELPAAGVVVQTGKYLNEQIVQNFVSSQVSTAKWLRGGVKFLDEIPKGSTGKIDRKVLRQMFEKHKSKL
The experiment in a line: (§5) Inhibition of luciferase Photuris pennsylvanica by Promega Kinase-Glo assay. An outline of the steps:
as §4
(In Kinase-Glo more light means more ATP remaining.)

Test [8] concerns the target Luciferin 4-monooxygenase (Photinus pyralis) (UniProt P08659). The test is described as §1. An outline of the steps:
as §2

The target is the same in test [9]. The test is described as §3. An outline of the steps:
as §2

A short description of test [10]: Inhibition of Renilla reniformis luciferase.
Test [11] deals with Luciferin 4-monooxygenase (Photinus pyralis) (UniProt P08659). Kind of test: Inhibition of Photinus pyralis luciferase at 0.04 uM.
The target in test [12] is T3, Luciferin 4-monooxygenase (Photuris pensylvanica, UniProt Q27757).
T3 sequence (Q27757 whole entry): T2 sequence (whole entry)
The description is as §5. The method, boiled down:
as §4

Test [13] addresses Luciferin 4-monooxygenase (Photinus pyralis) (UniProt P08659). Kind of test: Inhibition of Photinus pyralis luciferase at 1 uM.
The target of test [14] is T2, Luciferin 4-monooxygenase (Photuris pensylvanica). Kind of test: Inhibition of Photuris pennsylvanica luciferase at 57 uM by Promega Kinase-Glo assay.
Test [15] concerns the target Luciferin 4-monooxygenase (Photinus pyralis) (UniProt P08659). Kind of test: Inhibition of […] luciferase at 20 uM assessed as quenching of luminescence. Set-up: scale not given: the % may be the effect or the level left. The method, boiled down: (§6)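 Light attenuation in two-chamber quartz cuvette at room temperature. One half holds the reaction, the other holds compound in the same buffer. Firefly reaction: 100 µM ATP and D-luciferin, 100 nM enzyme, 5 nm slit. Renilla reaction: 50 µM coelenterazine, 100 nM enzyme, 10 nm slit. Emission scanned 400–700 nm in 2 nm steps, 0.1 s integration. Compounds 2-fold diluted from 100 µM.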

The next test has as its system Renilla reniformis. The experiment in a line: Inhibition of Renilla reniformis luciferase at 20 uM assessed as quenching of luminescence. Further details: scale not given: the % may be the effect or the level left. The method, boiled down:
as §6

The target in test [16] is Luciferin 4-monooxygenase (Photinus pyralis) (UniProt P08659). The experiment in a line: Inhibition of […] luciferase at 100 uM. An outline of the steps: as §6

As to `COc1ccc(-c2cc3ccc(OCc4nn[nH]n4)cc3oc2=O)cc1`, the IC50 in [1] worked out at 10 µM; in [2], 1.1 µM; in test [3], 13.3 µM; in test [4], 3.2 µM; in test [6] it was 5.4 µM. In addition, the inhibition in test [5] is 100%. Besides, in test [7], the outcome was inactive.

With `CCOc1ccc(-c2cc(C(=O)N3CCN(c4ccccn4)CC3)c3ccccc3n2)cc1`, the outcome in test [8] and in test [9] was inactive. The 50% inhibitory concentration (IC50) in [10] was 11 µM.

In test [10], `CN(C)c1ccc(/C=C2\C(=O)Nc3ccccc32)cc1` had an IC50 of 19 µM. In addition, in test [7], the outcome was inactive.

For the compound `CCN(CC)c1ccc2cc(-c3nc4ccccc4[nH]3)c(=O)oc2c1`, the IC50 in test [1] came out at 0.12 µM; in [2], 0.24 µM; in test [3], 0.4 µM; in test [10] it was 5.3 µM; in test [4], 14 µM; in [6] it was 0.38 µM. The IC50 in [12] turned out to be 16 µM. Moreover, in test [11], the inhibition is 100%.

In test [13], `CCN(CC)c1ccc2cc(-c3nc4ccccc4n3C)c(=O)oc2c1` displayed an inhibition of 28%.

Regarding `CCOc1ccc(-c2cc(C(=O)N3CCN(C)CC3)c3ccccc3n2)cc1`, the outcome in [8] and in [9] was inactive. The IC50 in test [2] is 1.3 µM; in test [10] it was above 25 µM; in test [4], 1.1 µM; in test [6], 2.4 µM; in test [12], above 50 µM.

As for `Cc1ccc(C(=O)Nc2nc3ccc(S(C)(=O)=O)cc3s2)s1`, the IC50 in [1] is 10 µM; in test [2] it was 1.1 µM; in test [3], 13.3 µM; in [4], 3.2 µM; in test [6] it was 5.4 µM. For the same compound, the outcome in test [14] and in test [7] was inactive.

With `Clc1cccc(/C=N\C=N\c2cccc(Cl)c2)c1`, the result in test [8], in [9] and in test [7] was inactive. The IC50 in [2] was 4.5 µM; in [10], above 50 µM; in test [4] it was 11.4 µM; in test [6], 7.8 µM.

Consider `Cc1ccc(-c2cc(C(=O)N3CCN(c4ncccn4)CC3)c3ccccc3n2)cc1`, for which the outcome in [8] and in test [9] was inactive. The same compound displayed an IC50 in test [10] above 25 µM.

With `Cc1cc(-c2ccc(/N=N/c3ccc4c(S(=O)(=O)O)cc(S(=O)(=O)O)c(N)c4c3O)c(C)c2)ccc1/N=N/c1ccc2c(S(=O)(=O)O)cc(S(=O)(=O)O)c(N)c2c1O` [EVANS BLUE], the 50% inhibitory concentration (IC50) in [1] was found to be 22 µM; in [2], 1.7 µM; in test [3], 17 µM; in test [10], 10 µM; in [4], 7.6 µM; in [6], 6.9 µM. Further, the IC50 in test [12] was 20 µM. The Activity (in [15]; in the test on Renilla reniformis) was 50% throughout.

On to `Cc1ccc(O)c(/N=N/c2ccccc2)n1`, for which the IC50 in test [1] came out at 1.6 µM; in test [2] it was 4.5 µM; in [3] it was 2 µM; in test [10] it was 36 µM; in test [4], 1.26 µM; in [6] it was 1.7 µM. Besides, the concentration for half-maximal inhibition (IC50) in test [12] worked out at 1.8 µM. For the same compound, in test [16], the outcome was inactive.

Turning to `CCOc1ccc(-c2cc(C(=O)N3CCC4(CC3)OCCO4)c3ccccc3n2)cc1`, the outcome in test [8] and in test [9] was inactive. The IC50 is 0.7 µM in test [2]; 11 µM in test [10]; 1 µM in test [4]; 1.4 µM in test [6]; above 50 µM in [12].

In the case of `CCOC(=O)N1CCN(C(=O)c2cc(-c3ccc(OCC)cc3)nc3ccccc23)CC1`, the outcome in [8] and in test [9] was inactive. Moreover, the IC50 in test [2] is 0.9 µM; in test [10], 20 µM; in test [4], 1 µM; in test [6], 1.4 µM; in test [12], above 50 µM.

The IC50 is the midpoint of a concentration-inhibition curve. As usually defined, the inhibition is the relative decrease from the control value, in per cent.
